One block for each compound: values may come before it. Activity calls are given as the source filed them. The calls are words filed in the database; no cut-off is given here.
Columns and labels:
A549 = assay: Antiproliferative activity against human A549 cells after 48 hrs by MTT assay; assay type: functional, cell-based; settings: A549, 48 h
Method in brief: (§1)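 Cells in logarithmic growth were seeded at 5 × 10^3 cells/well and left for 24 h, then exposed to a range of compound concentrations for 48 h. MTT (5 mg/mL) was added for 4 h, the formazan was dissolved in DMSO and absorbance read at 570 nm. IC50 is the concentration giving 50% growth inhibition, from at least three independent experiments, mean ± SD. Culture: DMEM, 10% heat-inactivated FBS, penicillin/streptomycin, 37 °C, 5% CO2.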

HeLa [1] = assay: Antiproliferative activity against human HeLa cells after 48 hrs by MTT assay; assay type: functional, cell-based; method in brief: as §1
PC-3 = assay: Antiproliferative activity against human PC3 cells after 48 hrs by MTT assay; assay type: functional, cell-based; settings: PC-3, 48 h; method in brief: as §1
MCF7 = assay: Antiproliferative activity against human MCF7 cells after 48 hrs by MTT assay; assay type: functional, cell-based; settings: MCF7, 48 h; method in brief: as §1
A2780 = assay: Antiproliferative activity against human A2780 cells after 48 hrs by MTT assay; assay type: functional, cell-based; settings: A2780, 48 h; method in brief: as §1
[2] = Inhibition of porcine brain tubulin polymerization preincubated for 1 min followed by addition of tubulin measured every 60 s for 90 min by DAPI staining-based fluorescence assay; design: species or system Sus scrofa
HeLa [3] = assay: Induction of morphological changes in human HeLa cells assessed as microtubule shrinking at 25 to 100 nM after 24 hrs by Hoechst 33342 staining-based laser scanning confocal microscopic method; assay type: functional, cell-based
HeLa [4] = assay: Induction of morphological changes in human HeLa cells assessed as membrane blebbing at 25 to 100 nM after 24 hrs by Hoechst 33342 staining-based laser scanning confocal microscopic method; assay type: functional, cell-based
HeLa [5] = assay: Induction of morphological changes in human HeLa cells assessed as chromatin condensation at 25 to 100 nM after 24 hrs by Hoechst 33342 staining-based laser scanning confocal microscopic method; assay type: functional, cell-based
HeLa [6] = assay: Induction of apoptosis in human HeLa cells assessed as early apoptotic cells at 25 nM after 24 hrs by Annexin-V/FITC/propidium iodide staining-based flow cytometry method (reference value: 0.59%); assay type: functional
HeLa [7] = assay: Induction of apoptosis in human HeLa cells assessed as live cells at 25 nM after 24 hrs by Annexin-V/FITC/propidium iodide staining-based flow cytometry method (reference value: 99.1%); assay type: functional
HeLa [8] = assay: Induction of apoptosis in human HeLa cells assessed as late apoptotic cells at 25 nM after 24 hrs by Annexin-V/FITC/propidium iodide staining-based flow cytometry method (reference value: 0.26%); assay type: functional
HeLa [9] = assay: Induction of apoptosis in human HeLa cells assessed as necrotic cells at 25 nM after 24 hrs by Annexin-V/FITC/propidium iodide staining-based flow cytometry method (reference value: 0.04%); assay type: functional
HeLa [10] = assay: Induction of apoptosis in human HeLa cells assessed as early apoptotic cells at 50 nM after 24 hrs by Annexin-V/FITC/propidium iodide staining-based flow cytometry method (reference value: 0.59%); assay type: functional
HeLa [11] = assay: Induction of apoptosis in human HeLa cells assessed as live cells at 50 nM after 24 hrs by Annexin-V/FITC/propidium iodide staining-based flow cytometry method (reference value: 99.1%); assay type: functional
HeLa [12] = assay: Induction of apoptosis in human HeLa cells assessed as early apoptotic cells at 100 nM after 24 hrs by Annexin-V/FITC/propidium iodide staining-based flow cytometry method (reference value: 0.59%); assay type: functional
HeLa [13] = assay: Induction of apoptosis in human HeLa cells assessed as late apoptotic cells at 50 nM after 24 hrs by Annexin-V/FITC/propidium iodide staining-based flow cytometry method (reference value: 0.26%); assay type: functional
HeLa [14] = assay: Induction of apoptosis in human HeLa cells assessed as necrotic cells at 50 nM after 24 hrs by Annexin-V/FITC/propidium iodide staining-based flow cytometry method (reference value: 0.04%); assay type: functional
HeLa [15] = assay: Induction of apoptosis in human HeLa cells assessed as live cells at 100 nM after 24 hrs by Annexin-V/FITC/propidium iodide staining-based flow cytometry method (reference value: 99.1%); assay type: functional
HeLa [16] = assay: Induction of apoptosis in human HeLa cells assessed as late apoptotic cells at 100 nM after 24 hrs by Annexin-V/FITC/propidium iodide staining-based flow cytometry method (reference value: 0.26%); assay type: functional
HeLa [17] = assay: Induction of apoptosis in human HeLa cells assessed as necrotic cells at 100 nM after 24 hrs by Annexin-V/FITC/propidium iodide staining-based flow cytometry method (reference value: 0.04%); assay type: functional
HeLa [18] = assay: Induction of apoptosis in human HeLa cells after 24 hrs by Annexin-V/FITC/propidium iodide staining-based flow cytometry method; assay type: functional, cell-based
HeLa [19] = assay: Cell cycle arrest in human HeLa cells assessed as accumulation at G2/M phase at 25 nM after 24 hrs by propidium iodide staining-based flow cytometry method (reference value: 19.0%); assay type: functional
HeLa [20] = assay: Cell cycle arrest in human HeLa cells assessed as accumulation at G2/M phase at 50 nM after 24 hrs by propidium iodide staining-based flow cytometry method (reference value: 19.0%); assay type: functional
HeLa [21] = assay: Cell cycle arrest in human HeLa cells assessed as accumulation at G2/M phase at 100 nM after 24 hrs by propidium iodide staining-based flow cytometry method (reference value: 19.0%); assay type: functional
HeLa [22] = assay: Cell cycle arrest in human HeLa cells assessed as accumulation at G2/M phase after 24 hrs by propidium iodide staining-based flow cytometry method; assay type: functional

Compound: C=C(/C=C/c1ccc(OC)c(O)c1)c1cc(OC)c(OC)c(OC)c1
IC50 (A549): 286 nM
IC50 (HeLa [1]): 320 nM
IC50 (PC-3): 423 nM
IC50 (MCF7): 569 nM
IC50 (A2780): 457 nM

Compound: CCC=C(/C=C/c1ccc(OC)c(N)c1)c1cc(OC)c(OC)c(OC)c1
IC50 (A549): 398 nM
IC50 (HeLa [1]): 314 nM
IC50 (PC-3): 285 nM
IC50 (MCF7): 486 nM
IC50 (A2780): 248 nM

Compound: CO/C=C(\C=C\c1ccc(OC)c(O)c1)c1cc(OC)c(OC)c(OC)c1
IC50 (A549): 1600 nM
IC50 (HeLa [1]): 5630 nM
IC50 (PC-3): 5320 nM
IC50 (MCF7): 3260 nM
IC50 (A2780): 2220 nM

Compound: C=C(/C(C)=C/c1ccc(OC)c(F)c1)c1cc(OC)c(OC)c(OC)c1
IC50 (A549): 219 nM
IC50 (HeLa [1]): 483 nM
IC50 (PC-3): 354 nM
IC50 (MCF7): 412 nM
IC50 (A2780): 561 nM

Compound: C=C(/C(C)=C/c1ccc(OC)c(N)c1)c1cc(OC)c(OC)c(OC)c1
IC50 (A549): 269 nM
IC50 (HeLa [1]): 286 nM
IC50 (PC-3): 457 nM
IC50 (MCF7): 356 nM
IC50 (A2780): 279 nM

Compound: C=C(/C(C)=C/c1ccc(OC)cc1)c1cc(OC)c(OC)c(OC)c1
IC50 (A549): 356 nM
IC50 (HeLa [1]): 495 nM
IC50 (PC-3): 487 nM
IC50 (MCF7): 965 nM
IC50 (A2780): 839 nM

Compound: CC=C(/C=C/c1ccc(OC)c(N)c1)c1cc(OC)c(OC)c(OC)c1
IC50 (A549): 247 nM
IC50 (HeLa [1]): 217 nM
IC50 (PC-3): 319 nM
IC50 (MCF7): 247 nM
IC50 (A2780): 137 nM

Compound: C=C(/C=C/c1ccc(OC)c(N)c1)c1cc(OC)c(OC)c(OC)c1
IC50 (A549): 137 nM
IC50 (HeLa [1]): 234 nM
IC50 (PC-3): 560 nM
IC50 (MCF7): 786 nM
IC50 (A2780): 582 nM

Further lines, with some results ahead:

IC50 (A549): 2020 nM
IC50 (HeLa [1]): 3120 nM
IC50 (PC-3): 4230 nM
IC50 (MCF7): 8240 nM
IC50 (A2780): 5290 nM
Compound: CCC=C(/C(C)=C/c1ccc(OC)c(O)c1)c1cc(OC)c(OC)c(OC)c1

IC50 (A549): 2460 nM
IC50 (HeLa [1]): 3120 nM
IC50 (PC-3): 4510 nM
IC50 (MCF7): 3970 nM
IC50 (A2780): 2930 nM
Compound: CCCC=C(/C(C)=C/c1ccc(OC)c(O)c1)c1cc(OC)c(OC)c(OC)c1

IC50 (A549): 56 nM
IC50 (HeLa [1]): 60 nM
IC50 (PC-3): 61 nM
IC50 (MCF7): 89 nM
IC50 (A2780): 64 nM
IC50 [2]: 1010 nM
Compound: C=C(/C(C)=C/c1ccc(OC)c(O)c1)c1cc(OC)c(OC)c(OC)c1
Activity (HeLa [3]): Active
Activity (HeLa [4]): Active
Activity (HeLa [5]): Active
Activity (HeLa [6]): 16%
Activity (HeLa [7]): 79.1%
Activity (HeLa [8]): 3.32%
Activity (HeLa [9]): 1.56%
Activity (HeLa [10]): 29.8%
Activity (HeLa [11]): 62.7%
Activity (HeLa [12]): 36.6%
Activity (HeLa [13]): 5.8%
Activity (HeLa [14]): 1.77%
Activity (HeLa [15]): 56.7%
Activity (HeLa [16]): 4.77%
Activity (HeLa [17]): 1.91%
Activity (HeLa [18]): Dose-dependent effect
Activity (HeLa [19]): 30%
Activity (HeLa [20]): 43%
Activity (HeLa [21]): 72%
Activity (HeLa [22]): Dose-dependent effect

IC50 (A549): 4 nM
IC50 (HeLa [1]): 5 nM
IC50 (PC-3): 9 nM
IC50 (MCF7): 5 nM
IC50 (A2780): 3 nM
Compound: COc1ccc(/C=C(\C)C(=O)c2cc(OC)c(OC)c(OC)c2)cc1O

IC50 (A549): 637 nM
IC50 (HeLa [1]): 563 nM
IC50 (PC-3): 789 nM
IC50 (MCF7): 604 nM
IC50 (A2780): 505 nM
Compound: CC=C(/C(C)=C/c1ccc(OC)c(O)c1)c1cc(OC)c(OC)c(OC)c1
